Laboratory results published in ChEMBL document CHEMBL3259614, “Design, synthesis, and structure-activity relationship studies of novel fused heterocycles-linked triazoles with good activity and water solubility” (J Med Chem, 2014).
Values after ≈ are worked out from the molar mass of the structure shown.

Assays:
Assay type in all cases: functional
Cryptococcus neoformans = experiment: Antimicrobial activity against Cryptococcus neoformans 32609 after 72 hrs by serial dilution method; conditions: Cryptococcus neoformans, 32609, 72 h
Procedure, shortened: (§1)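 Broth serial dilution MIC in 96-well plates following NCCLS/CLSI methods. Compounds were dissolved in DMSO and serially diluted in growth medium, with incubation at 35 °C. […] C. parapsilosis 22019 served as the quality-control strain in each assay.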

Candida albicans [1] = experiment: Antimicrobial activity against Candida albicans Y0109 after 24 hrs by serial dilution method; conditions: Y0109, 24 h; procedure, shortened: as §1
Nakaseomyces glabratus = experiment: Antimicrobial activity against Candida glabrata 537 after 24 hrs by serial dilution method; conditions: Nakaseomyces glabratus, 537, 24 h; procedure, shortened: as §1
Candida parapsilosis = experiment: Antimicrobial activity against Candida parapsilosis 22019 after 24 hrs by serial dilution method; conditions: Lodderomyces parapsilosis, 22019, 24 h; procedure, shortened: as §1
Aspergillus fumigatus = experiment: Antimicrobial activity against Aspergillus fumigatus 7544 after 48 hrs by serial dilution method; conditions: Aspergillus fumigatus, 7544, 48 h; procedure, shortened: as §1
Candida albicans [2] = experiment: Antimicrobial activity against Candida albicans SC5314 after 24 hrs by serial dilution method; conditions: SC5314, 24 h; procedure, shortened: as §1

Row | Compound | MIC (Cryptococcus neoformans) [µg/mL] | MIC (Candida albicans [1]) [µg/mL] | MIC (Nakaseomyces glabratus) [µg/mL] | MIC (Candida parapsilosis) [µg/mL] | MIC (Aspergillus fumigatus) [µg/mL] | MIC (Candida albicans [2]) [µg/mL]
1 | C[C@@H](N1CCn2nncc2C1)[C@](O)(Cn1cncn1)c1ccc(F)cc1F | 0.25 (≈ 0.666 µM) | 0.125 (≈ 0.333 µM) | 0.5 (≈ 1.33 µM) | 0.25 (≈ 0.666 µM) | 16 (≈ 42.6 µM) | 0.0625 (≈ 0.166 µM)
2 | C[C@@H](N1CCn2nnc(Cl)c2C1)[C@](O)(Cn1cncn1)c1ccc(F)cc1F | ≤ 0.0625 | 0.0625 (≈ 0.153 µM) | 0.25 (≈ 0.61 µM) | 0.125 (≈ 0.305 µM) | 8 (≈ 19.5 µM) | ≤ 0.0312
3 | Cc1nnn2c1CN([C@H](C)[C@](O)(Cn1cncn1)c1ccc(F)cc1F)CC2 | 4 (≈ 10.3 µM) | 0.5 (≈ 1.28 µM) | 0.5 (≈ 1.28 µM) | 0.5 (≈ 1.28 µM) | 16 (≈ 41.1 µM) | 0.25 (≈ 0.642 µM)
4 | C[C@@H](N1CCn2nnc(C(=O)N(C)C)c2C1)[C@](O)(Cn1cncn1)c1ccc(F)cc1F | 16 (≈ 35.8 µM) | 1 (≈ 2.24 µM) | 8 (≈ 17.9 µM) | 1 (≈ 2.24 µM) | > 16 | 0.5 (≈ 1.12 µM)
5 | C[C@@H](N1CCn2nnc(-c3ccccc3)c2C1)[C@](O)(Cn1cncn1)c1ccc(F)cc1F | 8 (≈ 17.7 µM) | 2 (≈ 4.43 µM) | 8 (≈ 17.7 µM) | 4 (≈ 8.86 µM) | > 16 | 1 (≈ 2.21 µM)
6 | C[C@@H](N1CCn2nnc(-c3cccnc3)c2C1)[C@](O)(Cn1cncn1)c1ccc(F)cc1F | 4 (≈ 8.84 µM) | 4 (≈ 8.84 µM) | 8 (≈ 17.7 µM) | 8 (≈ 17.7 µM) | 8 (≈ 17.7 µM) | 2 (≈ 4.42 µM)
7 | C[C@@H](N1CCn2nnc(-c3ccncc3)c2C1)[C@](O)(Cn1cncn1)c1ccc(F)cc1F | 16 (≈ 35.4 µM) | 4 (≈ 8.84 µM) | 8 (≈ 17.7 µM) | 4 (≈ 8.84 µM) | > 16 | 1 (≈ 2.21 µM)
8 | C[C@@H](N1CCn2nnc(-c3cncnc3)c2C1)[C@](O)(Cn1cncn1)c1ccc(F)cc1F | 8 (≈ 17.6 µM) | 2 (≈ 4.41 µM) | 8 (≈ 17.6 µM) | 8 (≈ 17.6 µM) | > 16 | 1 (≈ 2.21 µM)
9 | C[C@@H](N1CCn2nnc(-c3ccc(C#N)nc3)c2C1)[C@](O)(Cn1cncn1)c1ccc(F)cc1F | 16 (≈ 33.5 µM) | 4 (≈ 8.38 µM) | 4 (≈ 8.38 µM) | 4 (≈ 8.38 µM) | > 16 | 2 (≈ 4.19 µM)
10 | C[C@@H](N1CCn2cc(C(F)(F)F)nc2C1)[C@](O)(Cn1cncn1)c1ccc(F)cc1F | 1 (≈ 2.26 µM) | 0.25 (≈ 0.565 µM) | 0.25 (≈ 0.565 µM) | 0.25 (≈ 0.565 µM) | > 64 | 0.25 (≈ 0.565 µM)
11 | CCOC(=O)c1cn2c(n1)CN([C@H](C)[C@](O)(Cn1cncn1)c1ccc(F)cc1F)CC2 | 2 (≈ 4.48 µM) | 0.5 (≈ 1.12 µM) | 1 (≈ 2.24 µM) | 0.5 (≈ 1.12 µM) | > 64 | 0.5 (≈ 1.12 µM)
12 | C[C@@H](N1CCn2cc(C(C)(C)C)nc2C1)[C@](O)(Cn1cncn1)c1ccc(F)cc1F | 0.25 (≈ 0.581 µM) | 0.125 (≈ 0.29 µM) | 0.25 (≈ 0.581 µM) | 0.25 (≈ 0.581 µM) | > 64 | 0.25 (≈ 0.581 µM)
13 | COc1ccc(-c2cn3c(n2)CN([C@H](C)[C@](O)(Cn2cncn2)c2ccc(F)cc2F)CC3)cc1 | 0.125 (≈ 0.26 µM) | 0.0625 (≈ 0.13 µM) | 0.125 (≈ 0.26 µM) | 0.125 (≈ 0.26 µM) | 32 (≈ 66.6 µM) | 0.0625 (≈ 0.13 µM)
14 | C[C@@H](N1CCn2cc(-c3ccc(F)cc3)nc2C1)[C@](O)(Cn1cncn1)c1ccc(F)cc1F | 0.125 (≈ 0.267 µM) | 0.125 (≈ 0.267 µM) | 0.125 (≈ 0.267 µM) | 0.125 (≈ 0.267 µM) | 32 (≈ 68.3 µM) | 0.125 (≈ 0.267 µM)
15 | C[C@@H](N1CCn2cc(-c3ccc(C(F)(F)F)cc3)nc2C1)[C@](O)(Cn1cncn1)c1ccc(F)cc1F | 0.125 (≈ 0.241 µM) | 0.25 (≈ 0.482 µM) | 0.25 (≈ 0.482 µM) | 0.25 (≈ 0.482 µM) | 32 (≈ 61.7 µM) | 0.125 (≈ 0.241 µM)
16 | C[C@@H](N1CCn2cc(-c3ccc(F)cc3F)nc2C1)[C@](O)(Cn1cncn1)c1ccc(F)cc1F | 0.125 (≈ 0.257 µM) | 0.125 (≈ 0.257 µM) | 0.125 (≈ 0.257 µM) | 0.125 (≈ 0.257 µM) | 32 (≈ 65.8 µM) | 0.125 (≈ 0.257 µM)
17 | Cc1ccc(-c2cn3c(n2)CN([C@H](C)[C@](O)(Cn2cncn2)c2ccc(F)cc2F)CC3)cc1 | 0.125 (≈ 0.269 µM) | 0.0625 (≈ 0.135 µM) | 0.125 (≈ 0.269 µM) | 0.125 (≈ 0.269 µM) | 32 (≈ 68.9 µM) | 0.0625 (≈ 0.135 µM)
18 | COc1cccc(-c2cn3c(n2)CN([C@H](C)[C@](O)(Cn2cncn2)c2ccc(F)cc2F)CC3)c1 | 0.0625 (≈ 0.13 µM) | 0.0625 (≈ 0.13 µM) | 0.125 (≈ 0.26 µM) | 0.125 (≈ 0.26 µM) | 32 (≈ 66.6 µM) | 0.0625 (≈ 0.13 µM)
19 | C[C@@H](N1CCn2cc(-c3cccc(F)c3)nc2C1)[C@](O)(Cn1cncn1)c1ccc(F)cc1F | 0.25 (≈ 0.534 µM) | 0.25 (≈ 0.534 µM) | 0.25 (≈ 0.534 µM) | 0.125 (≈ 0.267 µM) | 64 (≈ 137 µM) | 0.125 (≈ 0.267 µM)
20 | C[C@@H](N1CCn2cc(-c3cccc(C(F)(F)F)c3)nc2C1)[C@](O)(Cn1cncn1)c1ccc(F)cc1F | 0.25 (≈ 0.482 µM) | 0.5 (≈ 0.964 µM) | 0.25 (≈ 0.482 µM) | 0.125 (≈ 0.241 µM) | 64 (≈ 123 µM) | 0.125 (≈ 0.241 µM)
21 | C[C@@H](N1CCn2ncnc2C1)[C@](O)(Cn1cncn1)c1ccc(F)cc1F | 0.5 (≈ 1.33 µM) | 0.25 (≈ 0.666 µM) | 0.5 (≈ 1.33 µM) | 0.25 (≈ 0.666 µM) | 16 (≈ 42.6 µM) | 0.25 (≈ 0.666 µM)
22 | C[C@@H](N1CCn2nc(C(F)(F)F)nc2C1)[C@](O)(Cn1cncn1)c1ccc(F)cc1F | 0.5 (≈ 1.13 µM) | 0.5 (≈ 1.13 µM) | 1 (≈ 2.26 µM) | 0.5 (≈ 1.13 µM) | 32 (≈ 72.2 µM) | 0.25 (≈ 0.564 µM)
23 | C[C@@H](N1CCn2nc(-c3ccc(C#N)cc3)nc2C1)[C@](O)(Cn1cncn1)c1ccc(F)cc1F | 0.125 (≈ 0.262 µM) | 0.125 (≈ 0.262 µM) | 0.125 (≈ 0.262 µM) | 0.5 (≈ 1.05 µM) | 64 (≈ 134 µM) | 0.125 (≈ 0.262 µM)
24 | Cc1cccc(-c2nc3n(n2)CCN([C@H](C)[C@](O)(Cn2cncn2)c2ccc(F)cc2F)C3)c1 | 0.125 (≈ 0.269 µM) | 0.125 (≈ 0.269 µM) | 0.125 (≈ 0.269 µM) | 0.25 (≈ 0.537 µM) | 32 (≈ 68.7 µM) | 0.0625 (≈ 0.134 µM)
25 | C[C@@H](N1CCn2nc(-c3ccc(Br)cc3)nc2C1)[C@](O)(Cn1cncn1)c1ccc(F)cc1F | 0.25 (≈ 0.471 µM) | 0.125 (≈ 0.236 µM) | 0.5 (≈ 0.943 µM) | 0.5 (≈ 0.943 µM) | 16 (≈ 30.2 µM) | 0.25 (≈ 0.471 µM)
26 | C[C@@H](N1CCn2nc(-c3ccc(F)cc3)nc2C1)[C@](O)(Cn1cncn1)c1ccc(F)cc1F | 0.125 (≈ 0.266 µM) | 0.125 (≈ 0.266 µM) | 0.125 (≈ 0.266 µM) | 0.125 (≈ 0.266 µM) | 32 (≈ 68.2 µM) | 0.25 (≈ 0.533 µM)
27 | C[C@@H](N1CCn2nc(-c3ccc(Cl)cc3)nc2C1)[C@](O)(Cn1cncn1)c1ccc(F)cc1F | 0.125 (≈ 0.257 µM) | 0.125 (≈ 0.257 µM) | 0.5 (≈ 1.03 µM) | 0.5 (≈ 1.03 µM) | 16 (≈ 32.9 µM) | 0.25 (≈ 0.514 µM)
28 | C[C@@H](N1CCn2nc(-c3cccc(Cl)c3)nc2C1)[C@](O)(Cn1cncn1)c1ccc(F)cc1F | 2 (≈ 4.12 µM) | 0.125 (≈ 0.257 µM) | 1 (≈ 2.06 µM) | 1 (≈ 2.06 µM) | 64 (≈ 132 µM) | 0.25 (≈ 0.514 µM)
29 | C[C@@H](N1CCn2nc(-c3cccc(Br)c3)nc2C1)[C@](O)(Cn1cncn1)c1ccc(F)cc1F | 1 (≈ 1.89 µM) | 0.125 (≈ 0.236 µM) | 1 (≈ 1.89 µM) | 0.5 (≈ 0.943 µM) | 16 (≈ 30.2 µM) | 0.25 (≈ 0.471 µM)
30 | C[C@@H](N1CCn2nc(-c3cccc(C(F)(F)F)c3)nc2C1)[C@](O)(Cn1cncn1)c1ccc(F)cc1F | 2 (≈ 3.85 µM) | 2 (≈ 3.85 µM) | 0.25 (≈ 0.481 µM) | 0.5 (≈ 0.963 µM) | 16 (≈ 30.8 µM) | 0.5 (≈ 0.963 µM)
